Measurements as given in ChEMBL document CHEMBL1139439, “Folate-synthesizing enzyme system as target for development of inhibitors and inhibitor combinations against Candida albicans-synthesis and biological activity of new 2,4-diaminopyrimidines and 4'-substituted 4-aminodiphenyl sulfones” (J Med Chem, 2004).
Values after ≈ are worked out from the molar mass of the structure shown.

Legend:
Dihydrofolate reductase [1] = target: T1, Dihydrofolate reductase (Candida albicans, UniProt P22906); experiment: Inhibitory activity against cell free dihydrofolate reductase (DHFR) from Candida albicans; settings: for IC50: read-out: I50
T1 sequence (P22906 whole entry): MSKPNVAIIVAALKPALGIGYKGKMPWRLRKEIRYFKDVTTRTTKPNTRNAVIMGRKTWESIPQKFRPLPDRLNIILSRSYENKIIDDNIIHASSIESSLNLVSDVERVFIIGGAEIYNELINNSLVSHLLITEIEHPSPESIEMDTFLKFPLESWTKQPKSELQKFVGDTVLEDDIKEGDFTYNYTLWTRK

Dihydrofolate reductase [2] = target: T2, Dihydrofolate reductase (Rattus norvegicus, UniProt Q920D2); experiment: Inhibitory activity against cell free dihydrofolate reductase (DHFR) from rat; settings: for IC50: read-out: I50
T2 sequence (Q920D2 whole entry): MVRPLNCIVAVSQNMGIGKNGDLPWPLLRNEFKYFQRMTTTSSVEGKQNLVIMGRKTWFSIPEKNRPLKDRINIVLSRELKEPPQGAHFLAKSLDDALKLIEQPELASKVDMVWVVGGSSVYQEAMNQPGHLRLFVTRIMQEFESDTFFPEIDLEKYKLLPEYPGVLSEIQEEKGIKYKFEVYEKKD

[3] = Inhibitory activity against dihydropteroic acid synthase (SYN) from Escherichia coli; settings: read-out: I50
[4] = Inhibitory activity against dihydropteroic acid synthase (SYN) from Mycobacterium lufu (DDS sensitive); settings: read-out: I50
[5] = Inhibitory activity against dihydropteroic acid synthase (SYN) from candida albicans; settings: read-out: I50
Summary of the method: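 Partially purified SYN extract was prepared from C. albicans ATCC 11651 and incubated with sulfones at pH 8.4. Periodic samples were quenched with trichloroacetic acid, and folate formed was quantified by bioassay with folate-requiring Streptococcus faecium. I50 is the concentration giving a 50% decrease in dihydropteroic acid production versus the uninhibited control.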

[6] = Inhibitory activity against dihydropteroic acid synthase (SYN) from Mycobacterium lufu (DDS resistant); settings: read-out: I50
[7] = target: T3, Dihydropteroate synthetase, putative (Plasmodium berghei str. ANKA, UniProt A0A113T0T6); experiment: Inhibitory activity against dihydropteroic acid synthase (SYN) from Plasmodium berghei; settings: read-out: I50
T3 sequence (A0A113T0T6 whole entry): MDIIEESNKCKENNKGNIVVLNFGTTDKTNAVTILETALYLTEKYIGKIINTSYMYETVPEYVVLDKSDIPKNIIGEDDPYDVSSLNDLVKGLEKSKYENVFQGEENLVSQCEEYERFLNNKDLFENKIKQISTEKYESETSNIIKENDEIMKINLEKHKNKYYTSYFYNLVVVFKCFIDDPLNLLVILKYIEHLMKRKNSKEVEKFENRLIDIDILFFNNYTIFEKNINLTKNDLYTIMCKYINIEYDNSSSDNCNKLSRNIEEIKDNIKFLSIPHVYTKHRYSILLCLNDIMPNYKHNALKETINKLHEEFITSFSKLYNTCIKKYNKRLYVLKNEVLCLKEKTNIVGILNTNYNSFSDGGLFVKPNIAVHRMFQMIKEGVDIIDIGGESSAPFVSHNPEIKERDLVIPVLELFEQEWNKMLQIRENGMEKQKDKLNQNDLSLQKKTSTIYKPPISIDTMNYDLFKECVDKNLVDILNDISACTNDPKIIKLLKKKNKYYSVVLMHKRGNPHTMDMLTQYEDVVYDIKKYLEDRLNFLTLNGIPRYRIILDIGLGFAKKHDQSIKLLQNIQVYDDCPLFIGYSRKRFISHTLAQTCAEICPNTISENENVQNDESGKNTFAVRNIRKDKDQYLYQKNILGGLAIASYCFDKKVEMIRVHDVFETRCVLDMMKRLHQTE

Candida albicans [8] = experiment: Inhibitory effect on Candida albicans wild type YEM14 Strain; type: functional
Summary of the method: (§1)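 MICs were determined by serial dilution in RPMI medium. MIC is the lowest concentration giving culture turbidity ≤20% of the control culture.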

Candida albicans [9] = experiment: Inhibitory effect on Candida albicans YEM13 BENup Strain; type: functional; summary of the method: as §1
Candida albicans [10] = experiment: Inhibitory effect on Candida albicans YEM15 CDR1CDR2up Strain; type: functional; summary of the method: as §1
Candida albicans [11] = experiment: Inhibitory effect on Candida albicans YEM27 quad deletion Strain; type: functional; summary of the method: as §1
Candida albicans [12] = experiment: Inhibitory effect on Candida albicans YEM12 Strain; type: functional; summary of the method: as §1
Candida albicans [13] = experiment: Inhibitory effect on Candida albicans wild type YEM30 Strain; type: functional; summary of the method: as §1

COc1ccc(CNc2cnc(N)nc2N)cc1OC
I50 (Dihydrofolate reductase [1]): 125.8 uM l-1
I50 (Dihydrofolate reductase [2]): 197.3 uM l-1

Nc1ncc(Cc2ccccc2)c(N)n1
IC50 (Dihydrofolate reductase [1]): 90.5 µM
I50 (Dihydrofolate reductase [2]): 115.3 uM l-1

Nc1ncc(OCc2ccc(OCCCCN3C(=O)c4ccccc4C3=O)cc2)c(N)n1
IC50 (Dihydrofolate reductase [1]): 0.078 µM
IC50 (Dihydrofolate reductase [2]): 6.07 µM

Nc1ccc(S(=O)(=O)c2ccc(NCC(=O)O)cc2)cc1 [ACEDIASULFONE]
IC50 [3]: 37.1 µM
IC50 [4]: 0.87 µM
IC50 [5]: 1.22 µM
IC50 [6]: 0.82 µM
IC50 [7]: 17.8 µM

Nc1ccc(S(=O)(=O)c2ccc(C(=O)O)cc2)cc1
IC50 [3]: 74.2 µM
IC50 [4]: 3.6 µM
IC50 [5]: 2.78 µM
IC50 [6]: 3.17 µM

COc1ccc(S(=O)(=O)c2ccc(N)cc2)cc1
IC50 [3]: 128 µM
IC50 [4]: 7.55 µM
IC50 [5]: 9.05 µM
IC50 [6]: 9.33 µM

CN(C)c1ccc(S(=O)(=O)c2ccc(N)cc2)cc1
IC50 [4]: 1.76 µM
IC50 [5]: 3.83 µM
IC50 [6]: 2.04 µM
IC50 [7]: 21.5 µM

Nc1ncc(OCc2ccc(Br)c3ccccc23)c(N)n1
IC50 (Dihydrofolate reductase [1]): 0.49 µM
IC50 (Dihydrofolate reductase [2]): 2.82 µM

Nc1ncc(Cc2ccc(OCCCCN3C(=O)c4ccccc4C3=O)cc2)c(N)n1
IC50 (Dihydrofolate reductase [1]): 0.047 µM
IC50 (Dihydrofolate reductase [2]): 3.64 µM

Cc1ccc(S(=O)(=O)c2ccc(N)cc2)cc1
IC50 [3]: 89.9 µM
IC50 [4]: 8.08 µM
IC50 [5]: 10.1 µM
IC50 [6]: 5.92 µM
IC50 [7]: 48 µM

Nc1ccc(S(=O)(=O)c2ccc(N)cc2)cc1 [DAPSONE]
IC50 [3]: 34.4 µM
IC50 [4]: 1.2 µM
IC50 [5]: 1.78 µM
IC50 [6]: 1.18 µM
IC50 [7]: 12.4 µM

Nc1ccc(S(=O)(=O)c2ccc(Cl)cc2)cc1
IC50 [4]: 13 µM
IC50 [5]: 14.3 µM
IC50 [6]: 18.7 µM

Nc1ncc(OCc2ccccc2)c(N)n1
IC50 (Dihydrofolate reductase [1]): 1.24 µM
IC50 (Dihydrofolate reductase [2]): 10.1 µM

CC(=O)Nc1ccc(S(=O)(=O)c2ccc(N)cc2)cc1 [MONO-N-ACETYL DAPSONE]
IC50 [3]: 75.7 µM
IC50 [4]: 7.01 µM
IC50 [6]: 4.05 µM
IC50 [7]: 33.3 µM

Cc1nc(N)nc(N)c1Cc1ccccc1
IC50 (Dihydrofolate reductase [1]): 1.85 µM
IC50 (Dihydrofolate reductase [2]): 3.36 µM

OC(Cn1cncn1)(Cn1cncn1)c1ccc(F)cc1F [FLUCONAZOLE]
MIC (Candida albicans [8]): 64 µg/mL (≈ 209 µM)
MIC (Candida albicans [9]): 64 µg/mL (≈ 209 µM)
MIC (Candida albicans [10]): 64 µg/mL (≈ 209 µM)
MIC (Candida albicans [11]): ≤ 0.25 µg/mL
MIC (Candida albicans [12]): 1 µg/mL (≈ 3.27 µM)
MIC (Candida albicans [13]): 2 µg/mL (≈ 6.53 µM)

Nc1ncc(OCc2c(Cl)cccc2Cl)c(N)n1
IC50 (Dihydrofolate reductase [1]): 3.1 µM
IC50 (Dihydrofolate reductase [2]): 2.57 µM

Nc1ncc(OCc2ccc(OCCCN3C(=O)c4ccccc4C3=O)cc2)c(N)n1
IC50 (Dihydrofolate reductase [1]): 0.619 µM
IC50 (Dihydrofolate reductase [2]): 15.7 µM

CCNc1ccc(S(=O)(=O)c2ccc(N)cc2)cc1
IC50 [3]: 41.7 µM
IC50 [4]: 2.75 µM
IC50 [5]: 3.16 µM
IC50 [6]: 1.48 µM

Cc1nc(N)nc(N)c1CCCc1ccccc1
IC50 (Dihydrofolate reductase [1]): 9.9 µM
IC50 (Dihydrofolate reductase [2]): 0.82 µM

Nc1ncc(CNc2ccccc2)c(N)n1
IC50 (Dihydrofolate reductase [1]): 59.4 µM
I50 (Dihydrofolate reductase [2]): 133.1 uM l-1

Nc1ncc(NCc2cccc3ccccc23)c(N)n1
IC50 (Dihydrofolate reductase [1]): 1.39 µM
IC50 (Dihydrofolate reductase [2]): 5.9 µM

COc1ccc(COc2cnc(N)nc2N)cc1
IC50 (Dihydrofolate reductase [1]): 26.1 µM
IC50 (Dihydrofolate reductase [2]): 99.7 µM

Nc1ncc(Cc2ccc3ccccc3c2)c(N)n1
IC50 (Dihydrofolate reductase [1]): 4.77 µM
IC50 (Dihydrofolate reductase [2]): 61.2 µM

Cc1nc(N)nc(N)c1OCc1ccc(Cl)c(Cl)c1
IC50 (Dihydrofolate reductase [1]): 1.34 µM
IC50 (Dihydrofolate reductase [2]): 4.58 µM

CNc1ccc(S(=O)(=O)c2ccc(N)cc2)cc1
IC50 [3]: 46.2 µM
IC50 [4]: 1.29 µM
IC50 [5]: 2.81 µM
IC50 [6]: 2 µM
IC50 [7]: 26.7 µM

Cc1ccc(S(=O)(=O)NCCCCOc2ccc(Cc3cnc(N)nc3N)cc2)cc1
IC50 (Dihydrofolate reductase [1]): 0.581 µM
IC50 (Dihydrofolate reductase [2]): 1.72 µM

Cc1ccc(S(=O)(=O)NCCCOc2ccc(COc3cnc(N)nc3N)cc2)cc1
IC50 (Dihydrofolate reductase [1]): 0.435 µM
IC50 (Dihydrofolate reductase [2]): 4.43 µM

CC(C)(C)c1ccc(COc2cnc(N)nc2N)cc1
IC50 (Dihydrofolate reductase [1]): 23.8 µM
I50 (Dihydrofolate reductase [2]): 106 uM l-1

Nc1ncc(NCc2cccc(Cl)c2)c(N)n1
IC50 (Dihydrofolate reductase [1]): 13.9 µM
IC50 (Dihydrofolate reductase [2]): 49.8 µM

COc1cc(COc2cnc(N)nc2N)ccc1OCCCNS(=O)(=O)c1ccc(C)cc1
IC50 (Dihydrofolate reductase [1]): 0.538 µM
IC50 (Dihydrofolate reductase [2]): 4.53 µM

Nc1ncc(CCc2ccccc2)c(N)n1
IC50 (Dihydrofolate reductase [1]): 3.37 µM
IC50 (Dihydrofolate reductase [2]): 39.9 µM

Nc1ncc(NCc2ccccc2Cl)c(N)n1
IC50 (Dihydrofolate reductase [1]): 6.63 µM
IC50 (Dihydrofolate reductase [2]): 71.5 µM

Cc1nc(N)nc(N)c1CCc1ccccc1
IC50 (Dihydrofolate reductase [1]): 4.2 µM
IC50 (Dihydrofolate reductase [2]): 12.8 µM

COc1ccc(CNc2cnc(N)nc2N)cc1
IC50 (Dihydrofolate reductase [1]): 52.3 µM
I50 (Dihydrofolate reductase [2]): 146.2 uM l-1

Nc1ncc(NCc2ccc3ccccc3c2)c(N)n1
IC50 (Dihydrofolate reductase [1]): 16.1 µM
IC50 (Dihydrofolate reductase [2]): 71.3 µM

COC(=O)CNc1ccc(S(=O)(=O)c2ccc(N)cc2)cc1
IC50 [3]: 101 µM
IC50 [4]: 2.24 µM
IC50 [5]: 1.33 µM
IC50 [6]: 2.63 µM

Nc1ncc(Cc2cccc3ccccc23)c(N)n1
IC50 (Dihydrofolate reductase [1]): 53.5 µM
IC50 (Dihydrofolate reductase [2]): 29.4 µM

Nc1ccc(S(=O)(=O)c2ccccc2)cc1
IC50 [3]: 116 µM
IC50 [4]: 12.1 µM
IC50 [5]: 13.3 µM
IC50 [6]: 12 µM
IC50 [7]: 104 µM

COc1cc(Cc2cnc(N)nc2N)cc(OC)c1OCCCNc1ccc(N(C)C)cc1
IC50 (Dihydrofolate reductase [1]): 0.97 µM

Nc1ncc(/C=C/c2ccccc2)c(N)n1
IC50 (Dihydrofolate reductase [1]): 5.72 µM
I50 (Dihydrofolate reductase [2]): 130.6 uM l-1

COc1cc(COc2cnc(N)nc2N)ccc1OCCCc1ccccc1
IC50 (Dihydrofolate reductase [1]): 6.13 µM
IC50 (Dihydrofolate reductase [2]): 58.3 µM

Nc1ncc(CSc2ccc3ccccc3c2)c(N)n1
IC50 (Dihydrofolate reductase [1]): 30.9 µM
I50 (Dihydrofolate reductase [2]): 110.6 uM l-1

Nc1ncc(NCc2ccc(Cl)c(Cl)c2)c(N)n1
IC50 (Dihydrofolate reductase [1]): 84.8 µM
I50 (Dihydrofolate reductase [2]): > 350 uM l-1

Nc1ncc(OCc2ccc(Cl)c(Cl)c2)c(N)n1
IC50 (Dihydrofolate reductase [1]): 3.72 µM
IC50 (Dihydrofolate reductase [2]): 56.7 µM

Nc1ncc(OCc2ccccc2Cl)c(N)n1
IC50 (Dihydrofolate reductase [1]): 0.73 µM
IC50 (Dihydrofolate reductase [2]): 3.53 µM

Nc1ncc(OCc2ccc(OCc3ccccc3)cc2)c(N)n1
IC50 (Dihydrofolate reductase [1]): 2.81 µM
IC50 (Dihydrofolate reductase [2]): 39.4 µM

COC(=O)c1ccc(S(=O)(=O)c2ccc(N)cc2)cc1
IC50 [3]: 149 µM
IC50 [4]: 11.8 µM
IC50 [6]: 13.8 µM
IC50 [7]: 147 µM

COc1ccc(CCc2cnc(N)nc2N)cc1OC
IC50 (Dihydrofolate reductase [1]): 35.4 µM
I50 (Dihydrofolate reductase [2]): 315.3 uM l-1
